Source: ChEMBL document CHEMBL1140214, “Antitumor activity of new substituted 3-(5-imidazo[2,1-b]thiazolylmethylene)-2-indolinones and 3-(5-imidazo[2,1-b]thiadiazolylmethylene)-2-indolinones: selectivity against colon tumor cells and effect on cell cycle-related events” (2008)

Experiments:
[1] = Antitumor activity against human Colon cancer cells after 48 hrs by SRB assay; type: functional, Cancer cell lines
In short: (§1)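 NCI 60-cell panel two-stage screen: a single-dose pass at 10^-5 M, then five-dose testing for active compounds. Compounds were dissolved in DMSO and tested at five 10-fold dilutions, the highest 10^-4 M (10^-3 M in some cases). Results are given as the negative log molar concentration at three end points: pGI50, pTGI (total growth inhibition) and pLC50. Means are panel-subtype averages.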

[2] = Antitumor activity against human prostate cancer cells after 48 hrs by SRB assay; type: functional, Cancer cell lines; in short: as §1
[3] = Antitumor activity against human renal cancer cells after 48 hrs by SRB assay; type: functional, Cancer cell lines; in short: as §1
[4] = Antitumor activity against human Breast cancer cells after 48 hrs by SRB assay; type: functional, Cancer cell lines; details: for GI50 / TGI: Homo sapiens, Cancer cell lines, 48 h; for TGI: read-out: pTGI (converted); in short: as §1
Leukemia cell = test: Antitumor activity against human Leukemia cells after 48 hrs by SRB assay; type: functional; details: for GI50 / TGI: Homo sapiens, Leukemia cell, 48 h; for TGI: read-out: pTGI (converted); in short: as §1
[5] = Antitumor activity against human CNS cancer cells after 48 hrs by SRB assay; type: functional, Cancer cell lines; details: for TGI: read-out: pTGI (converted); in short: as §1
[6] = Antitumor activity against human ovarian cancer cells after 48 hrs by SRB assay; type: functional, Cancer cell lines; in short: as §1
Melanoma cell = test: Antitumor activity against human Melanoma cells after 48 hrs by SRB assay; type: functional; details: for TGI: read-out: pTGI (converted); in short: as §1
NSCLC = test: Antitumor activity against human NSCLC cells after 48 hrs by SRB assay; type: functional; details: for GI50 / TGI: Homo sapiens, NSCLC, 48 h; for TGI: read-out: pTGI (converted); in short: as §1
[7] = Homo sapiens, Cancer cell lines, 48 h
[8] = Homo sapiens, Cancer cell lines, 48 h, read-out: pGI50 (converted)
[9] = Homo sapiens, Melanoma cell, 48 h, read-out: pGI50 (converted)
[10] = Homo sapiens, Melanoma cell, 48 h
[11] = Homo sapiens, Cancer cell lines, 48 h, read-out: pTGI (converted)

| Compound | GI [1] | GI50 [1, 7] | GI [2] | GI50 [2, 7] | GI [3] | GI50 [3, 7] | GI [4] | GI50 [4] | TGI [4] | GI (Leukemia cell) | GI50 (Leukemia cell) | TGI (Leukemia cell) | GI50 [5] | GI50 [5, 8] | TGI [5, 7] | GI [6] | GI50 [6, 7] | GI50 (Melanoma cell) | GI50 (Melanoma cell; [9]) | TGI (Melanoma cell; [10]) | also measured |
| --- | --- | --- | --- | --- | --- | --- | --- | --- | --- | --- | --- | --- | --- | --- | --- | --- | --- | --- | --- | --- | --- |
| Cc1nn2c(/C=C3/C(=O)Nc4ccc(Cl)cc43)c(C)nc2s1 | 14.13 µM | 14.1 µM | 43.65 µM | 43.7 µM | 56.23 µM | 56.2 µM | 28.18 µM | 28.2 µM | 83.2 µM | 14.13 µM | 14.1 µM | 81.3 µM | 29.51 µM | 29.5 µM | 97.7 µM | 52.48 µM | 52.5 µM | 41.69 µM | 41.7 µM | 97.7 µM | GI (NSCLC): 53.7 µM; GI50 (NSCLC): 53.7 µM; TGI (NSCLC): 89.1 µM |
| Cc1cn2c(/C=C3/C(=O)N(C)c4ccc(Cl)cc43)c(C)nc2s1 | 2.69 µM | 2.69 µM | 1 µM | 1 µM | 6.03 µM | 6.03 µM | 6.76 µM | 6.76 µM | 33.1 µM | 1.45 µM | 1.45 µM | 11.7 µM | 3.16 µM | 3.16 µM | 28.8 µM | 3.8 µM | 3.8 µM | 5.5 µM | 5.5 µM | 63.1 µM | LC50 (50% lethal concentration) [1, 7]: 83.2 µM; TGI [1, 11]: 38 µM; TGI [2, 11]: 4.37 µM; TGI [3, 11]: 61.7 µM; LC50 [5, 7]: 79.4 µM; TGI [6, 11]: 44.7 µM; GI (NSCLC): 7.94 µM; GI50 (NSCLC): 7.94 µM; TGI (NSCLC): 41.7 µM |
